In ChEMBL document CHEMBL1146085, “Nanomolar inhibitors of the peptidyl prolyl cis/trans isomerase Pin1 from combinatorial peptide libraries” (J Med Chem, 2006):
Each block holds one molecule with its values, some of them ahead of it. Where a SMILES comes first, the peptide text is derived from it. [ ]: non-standard residue; d: D form. The star is where a group is joined. dalloThr(PO3H2) = C[C@@H](OP(=O)(O)O)[C@@H](N)C(=O)O; alloThr(PO3H2) = C[C@H](OP(=O)(O)O)[C@H](N)C(=O)O; Biotin = O=C1N[C@H]2[C@H](CS[C@H]2CCCCC(=O)*)N1; Phe(4-tBu) = CC(C)(C)c1ccc(C[C@H](N)C(=O)O)cc1; Bip = N[C@@H](Cc1ccc(-c2ccccc2)cc1)C(=O)O; pT = C[C@@H](OP(=O)(O)O)[C@H](N)C(=O)O; 2Nal = N[C@@H](Cc1ccc2ccccc2c1)C(=O)O; Bta = N[C@@H](Cc1csc2ccccc12)C(=O)O; Tic = O=C(O)[C@@H]1Cc2ccccc2CN1; 2Thi = N[C@@H](Cc1cccs1)C(=O)O; Cha = N[C@@H](CC1CCCCC1)C(=O)O; Tle = CC(C)(C)[C@H](N)C(=O)O; Pip = O=C(O)[C@@H]1CCCCN1; NMeA = CN[C@@H](C)C(=O)O

What was measured:
[1] = molecular target: T1, Peptidyl-prolyl cis-trans isomerase NIMA-interacting 1 (Homo sapiens, UniProt Q13526); assay: Inhibition of human Pin1 PPIase Activity by protease free PPIase assay
Method in brief: (§1)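 Protease-free PPIase assay using Abz-Ala-Glu-Pro-Phe-NH-Np as substrate in 35 mM HEPES, pH 7.8, at 10 °C. Ki derived from concentration-dependent measurement of remaining Pin1 activity.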

[2] = Inhibition of PP1 at 500 uM
[3] = molecular target: Peptidyl-prolyl cis-trans isomerase NIMA-interacting 4 (Homo sapiens) (UniProt Q9Y237); assay: Inhibition of Par14 at 500 uM
Chain of Peptidyl-prolyl cis-trans isomerase NIMA-interacting 4 (Homo sapiens) (Q9Y237 whole entry): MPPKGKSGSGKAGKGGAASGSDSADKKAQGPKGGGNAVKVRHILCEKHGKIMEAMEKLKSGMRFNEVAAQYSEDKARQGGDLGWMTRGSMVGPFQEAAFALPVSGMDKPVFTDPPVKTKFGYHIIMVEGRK

[4] = molecular target: Peptidyl-prolyl cis-trans isomerase FKBP1A (Homo sapiens) (UniProt P62942); assay: Inhibition of FKBP12 at 500 uM
Chain of Peptidyl-prolyl cis-trans isomerase FKBP1A (Homo sapiens) (P62942 whole entry): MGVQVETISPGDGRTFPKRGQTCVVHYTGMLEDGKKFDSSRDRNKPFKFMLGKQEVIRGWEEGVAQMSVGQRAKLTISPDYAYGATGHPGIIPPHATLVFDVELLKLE

[5] = molecular target: Mitogen-activated protein kinase 1 (Homo sapiens) (UniProt P28482); assay: Inhibition of ERK2 at 500 uM
Chain of Mitogen-activated protein kinase 1 (Homo sapiens) (P28482 whole entry): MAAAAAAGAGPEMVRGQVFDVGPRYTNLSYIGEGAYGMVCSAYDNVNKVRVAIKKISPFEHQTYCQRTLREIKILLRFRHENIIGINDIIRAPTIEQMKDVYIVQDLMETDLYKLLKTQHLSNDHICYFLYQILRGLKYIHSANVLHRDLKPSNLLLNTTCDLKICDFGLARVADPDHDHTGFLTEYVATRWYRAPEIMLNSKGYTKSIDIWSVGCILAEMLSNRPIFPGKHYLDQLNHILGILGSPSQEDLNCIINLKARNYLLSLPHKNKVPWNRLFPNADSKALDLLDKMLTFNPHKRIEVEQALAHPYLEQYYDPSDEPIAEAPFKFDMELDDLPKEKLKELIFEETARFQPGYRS

[6] = molecular target: Serine/threonine protein phosphatase PP2B-alpha catalytic subunit (Homo sapiens) (UniProt P16298); assay: Inhibition of PP2B at 500 uM
[7] = molecular target: Protein kinase C (PKC) (Homo sapiens) (UniProt O94806+P41743+P17252+P05129+Q05655+P05771+Q05513+Q02156+P24723+Q15139+Q04759); assay: Inhibition of PKC at 500 uM; type: protein assay
[8] = molecular target: cAMP-dependent protein kinase (PKA) (Homo sapiens) (UniProt P22694+P17612+P22612); assay: Inhibition of PKA at 500 uM; type: protein assay
[9] = Inhibition of PP2A at 500 uM
[10] = molecular target: Peptidyl-prolyl cis-trans isomerase A (Homo sapiens) (UniProt P62937); assay: Inhibition of Cyp18 at 500 uM
Chain of Peptidyl-prolyl cis-trans isomerase A (Homo sapiens) (P62937 whole entry, looked up): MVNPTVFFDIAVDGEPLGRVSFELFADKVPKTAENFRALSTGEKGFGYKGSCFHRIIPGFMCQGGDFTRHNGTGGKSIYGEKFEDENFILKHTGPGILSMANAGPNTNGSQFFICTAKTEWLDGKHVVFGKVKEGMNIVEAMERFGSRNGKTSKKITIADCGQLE

HeLa [11] = assay: Stability in HeLa cells after 5 hrs incubation; type: ADME, cell-based; conditions: human
Method in brief: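 Peptide incubated 5 h in whole HeLa cell lysate without phosphatase or protease inhibitors. Biotin-conjugated species pulled down on streptavidin Sepharose and analysed by mass spectrometry. Separately, 5 µM peptide analysed by capillary electrophoresis in 50 mM sodium phosphate, pH 7.0, detected at 220 nm, against a reference sample in buffer alone.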

HeLa [12] = assay: Cell cycle arrest in HeLa cells by accumulation at G2/M phase; type: functional, cell-based; conditions: Homo sapiens
Method in brief: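 HeLa cells loaded with inhibitor or its nonphosphorylated derivative by electroporation at varying concentrations, then cultured 3 days at 37 °C. DNA content measured by flow cytometry to give cell cycle phase fractions. Intracellular inhibitor level measured after cell lysis and centrifugation by reverse-phase HPLC of the supernatant against a standard curve.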

[13] = tested on: Peptidyl-prolyl cis-trans isomerase NIMA-interacting 1 (Homo sapiens), Q13526 [H59A]; assay: Residual PPIase activity of human GST-Pin1 H59A
[14] = molecular target: T1, Peptidyl-prolyl cis-trans isomerase NIMA-interacting 1; assay: Residual PPIase activity of human GST-Pin1
[15] = molecular target: T1, Peptidyl-prolyl cis-trans isomerase NIMA-interacting 1; assay: Residual PPIase activity of human GST-Pin1 R68
[16] = tested on: Peptidyl-prolyl cis-trans isomerase NIMA-interacting 1 (Homo sapiens), Q13526 [S154F]; assay: Residual PPIase activity of human GST-Pin1 S154F
[17] = molecular target: T1, Peptidyl-prolyl cis-trans isomerase NIMA-interacting 1; assay: Residual PPIase activity of human GST-Pin1 69A
[18] = tested on: Peptidyl-prolyl cis-trans isomerase NIMA-interacting 1 (Homo sapiens), Q13526 [C113A]; assay: Residual PPIase activity of human GST-Pin1 C113A
[19] = tested on: Peptidyl-prolyl cis-trans isomerase NIMA-interacting 1 (Homo sapiens), Q13526 [S16E]; assay: Residual PPIase activity of human GST-Pin1 S16E by protease free PPIase assay; method in brief: as §1
[20] = tested on: Peptidyl-prolyl cis-trans isomerase NIMA-interacting 1 (Homo sapiens), Q13526 [S67E]; assay: Residual PPIase activity of human GST-Pin1 S67E
[21] = tested on: Peptidyl-prolyl cis-trans isomerase NIMA-interacting 1 (Homo sapiens), Q13526 [K63A]; assay: Residual PPIase activity of human GST-Pin1 K63A

Ki [1]: 0.0012 µM
inhibition [2]: < 10%
inhibition [3]: < 10%
inhibition [4]: < 10%
inhibition [5]: < 10%
inhibition [6]: < 10%
inhibition [7]: < 10%
inhibition [8]: < 10%
inhibition [9]: < 10%
inhibition [10]: < 10%
SMILES: CC(=O)N[C@@H](CCCCNC(=O)CCCC[C@@H]1SC[C@@H]2NC(=O)N[C@@H]21)C(=O)N[C@@H](C)C(=O)N[C@@H](C)C(=O)N[C@@H](Cc1csc2ccccc12)C(=O)N[C@@H](C(=O)N1CCCC[C@H]1C(=O)N[C@@H](Cc1ccc2ccccc2c1)C(=O)N[C@@H](CCC(N)=O)C(N)=O)[C@@H](C)OP(=O)(O)O (Ac-K(Biotin)AA[Bta][dalloThr(PO3H2)][Pip][2Nal]Q-NH2)

Activity (HeLa [11]): Stable
SMILES: CC(=O)N[C@@H](Cc1ccccc1)C(=O)N[C@@H](C(=O)N1CCCC[C@H]1C(=O)N[C@@H](Cc1ccc2ccccc2c1)C(=O)N[C@@H](CCC(N)=O)C(N)=O)[C@H](C)OP(=O)(O)O

inhibition [2]: < 10%
inhibition [3]: < 10%
inhibition [4]: < 10%
inhibition [5]: < 10%
inhibition [6]: < 10%
inhibition [7]: < 10%
inhibition [8]: < 10%
inhibition [9]: < 10%
inhibition [10]: < 10%
SMILES: CC(=O)N[C@@H](Cc1ccccc1)C(=O)N[C@@H](C(=O)N1CCCC[C@@H]1C(=O)N[C@@H](Cc1ccc2ccccc2c1)C(=O)N[C@@H](CCC(N)=O)C(N)=O)[C@H](C)OP(=O)(O)O
Activity (HeLa [12]): Dose-dependent effect

IC50 [1]: 20 µM
SMILES: CC(=O)N[C@@H](CCCCNC(=O)CCCC[C@@H]1SC[C@@H]2NC(=O)N[C@@H]21)C(=O)N[C@@H](C)C(=O)N[C@@H](C)C(=O)N[C@@H](Cc1ccccc1)C(=O)N[C@H](C(=O)N(C)[C@@H](C)C(=O)N[C@@H](Cc1csc2ccccc12)C(=O)N[C@@H](CCC(N)=O)C(N)=O)[C@H](C)OP(=O)(O)O (Ac-K(Biotin)AAF[alloThr(PO3H2)][NMeA][Bta]Q-NH2)

Ki [1]: 0.547 µM
SMILES: CC(=O)N[C@@H](Cc1ccccc1)C(=O)N[C@H](C(=O)N1CCCC[C@@H]1C(=O)N[C@@H](Cc1ccc2ccccc2c1)C(=O)N[C@@H](CCC(N)=O)C(N)=O)[C@H](C)OP(=O)(O)O

IC50 [1]: 15 µM
SMILES: CC(=O)N[C@@H](CCCCNC(=O)CCCC[C@@H]1SC[C@@H]2NC(=O)N[C@@H]21)C(=O)N[C@@H](C)C(=O)N[C@@H](C)C(=O)N[C@@H](Cc1ccc(-c2ccccc2)cc1)C(=O)N[C@H](C(=O)N1CCC[C@H]1C(=O)N[C@@H](Cc1csc2ccccc12)C(=O)N[C@@H](CCC(N)=O)C(N)=O)[C@H](C)OP(=O)(O)O (Ac-K(Biotin)AA[Bip][alloThr(PO3H2)]P[Bta]Q-NH2)

IC50 [1]: 25 µM
SMILES: CC(=O)N[C@@H](CCCCNC(=O)CCCC[C@@H]1SC[C@@H]2NC(=O)N[C@@H]21)C(=O)N[C@@H](C)C(=O)N[C@@H](C)C(=O)N[C@@H](CC1CCCCC1)C(=O)N[C@H](C(=O)N1Cc2ccccc2C[C@H]1C(=O)N[C@@H](Cc1ccc2ccccc2c1)C(=O)N[C@@H](CCC(N)=O)C(N)=O)[C@H](C)OP(=O)(O)O (Ac-K(Biotin)AA[Cha][alloThr(PO3H2)][Tic][2Nal]Q-NH2)

IC50 [1]: 0.21 µM
Ki [1]: 0.183 µM
Activity [13]: 5.7%
Activity [14]: 100%
Activity [15]: 0.4%
Activity [16]: 35%
Activity [17]: 0.4%
Activity [18]: 6%
Activity [19]: 100%
Activity [20]: 0.3%
Activity [21]: 0.2%
SMILES: CC(=O)N[C@@H](CCCCNC(=O)CCCC[C@@H]1SC[C@@H]2NC(=O)N[C@@H]21)C(=O)N[C@@H](C)C(=O)N[C@@H](C)C(=O)N[C@@H](Cc1csc2ccccc12)C(=O)N[C@H](C(=O)N1CCCC[C@H]1C(=O)N[C@@H](Cc1ccc2ccccc2c1)C(=O)N[C@@H](CCC(N)=O)C(N)=O)[C@H](C)OP(=O)(O)O (Ac-K(Biotin)AA[Bta][alloThr(PO3H2)][Pip][2Nal]Q-NH2)

IC50 [1]: 18 µM
Ki [1]: 0.0048 µM
SMILES: CC(=O)N[C@@H](CCCCNC(=O)CCCC[C@@H]1SC[C@@H]2NC(=O)N[C@@H]21)C(=O)N[C@@H](C)C(=O)N[C@@H](C)C(=O)N[C@@H](Cc1ccc(-c2ccccc2)cc1)C(=O)N[C@H](C(=O)N1CCC[C@H]1C(=O)N[C@@H](Cc1ccc2ccccc2c1)C(=O)N[C@@H](CCC(N)=O)C(N)=O)[C@H](C)OP(=O)(O)O (Ac-K(Biotin)AA[Bip][alloThr(PO3H2)]P[2Nal]Q-NH2)

IC50 [1]: 7 µM
SMILES: CC(=O)N[C@@H](CCCCNC(=O)CCCC[C@@H]1SC[C@@H]2NC(=O)N[C@@H]21)C(=O)N[C@@H](C)C(=O)N[C@@H](C)C(=O)N[C@@H](CC1CCCCC1)C(=O)N[C@H](C(=O)N(C)[C@@H](C)C(=O)N[C@@H](Cc1ccc2ccccc2c1)C(=O)N[C@@H](CCC(N)=O)C(N)=O)[C@H](C)OP(=O)(O)O (Ac-K(Biotin)AA[Cha][alloThr(PO3H2)][NMeA][2Nal]Q-NH2)

IC50 [1]: > 50 µM
SMILES: CC(=O)N[C@@H](CCCCNC(=O)CCCC[C@@H]1SC[C@@H]2NC(=O)N[C@@H]21)C(=O)N[C@@H](C)C(=O)N[C@@H](C)C(=O)N[C@@H](Cc1ccc2ccccc2c1)C(=O)N[C@H](C(=O)N1CCC[C@H]1C(=O)N[C@H](C(=O)N[C@@H](CCC(N)=O)C(N)=O)C(C)(C)C)[C@H](C)OP(=O)(O)O (Ac-K(Biotin)AA[2Nal][alloThr(PO3H2)]P[Tle]Q-NH2)

IC50 [1]: 15 µM
SMILES: CC(=O)N[C@@H](CCCCNC(=O)CCCC[C@@H]1SC[C@@H]2NC(=O)N[C@@H]21)C(=O)N[C@@H](C)C(=O)N[C@@H](C)C(=O)N[C@@H](Cc1cccs1)C(=O)N[C@H](C(=O)N(C)[C@@H](C)C(=O)N[C@@H](Cc1ccc2ccccc2c1)C(=O)N[C@@H](CCC(N)=O)C(N)=O)[C@H](C)OP(=O)(O)O (Ac-K(Biotin)AA[2Thi][alloThr(PO3H2)][NMeA][2Nal]Q-NH2)

IC50 [1]: 8 µM
SMILES: CC(=O)N[C@@H](CCCCNC(=O)CCCC[C@@H]1SC[C@@H]2NC(=O)N[C@@H]21)C(=O)N[C@@H](C)C(=O)N[C@@H](C)C(=O)N[C@@H](Cc1ccc(C(C)(C)C)cc1)C(=O)N[C@H](C(=O)N1Cc2ccccc2C[C@H]1C(=O)N[C@@H](Cc1csc2ccccc12)C(=O)N[C@@H](CCC(N)=O)C(N)=O)[C@H](C)OP(=O)(O)O (Ac-K(Biotin)AA[Phe(4-tBu)][alloThr(PO3H2)][Tic][Bta]Q-NH2)

IC50 [1]: 20 µM
SMILES: CC(=O)N[C@@H](CCCCNC(=O)CCCC[C@@H]1SC[C@@H]2NC(=O)N[C@@H]21)C(=O)N[C@@H](C)C(=O)N[C@@H](C)C(=O)N[C@@H](Cc1csc2ccccc12)C(=O)N[C@H](C(=O)N1CCC[C@H]1C(=O)N[C@@H](Cc1ccc2ccccc2c1)C(=O)N[C@@H](CCC(N)=O)C(N)=O)[C@H](C)OP(=O)(O)O (Ac-K(Biotin)AA[Bta][alloThr(PO3H2)]P[2Nal]Q-NH2)

IC50 [1]: > 50 µM
SMILES: CC(=O)N[C@@H](CCCCNC(=O)CCCC[C@@H]1SC[C@@H]2NC(=O)N[C@@H]21)C(=O)N[C@@H](C)C(=O)N[C@@H](C)C(=O)N[C@@H](Cc1csc2ccccc12)C(=O)N[C@H](C(=O)N1CCC[C@H]1C(=O)N[C@@H](CC1CCCCC1)C(=O)N[C@@H](CCC(N)=O)C(N)=O)[C@@H](C)OP(=O)(O)O (Ac-K(Biotin)AA[Bta][pT]P[Cha]Q-NH2)

IC50 [1]: > 50 µM
SMILES: CC(=O)N[C@@H](CCCCNC(=O)CCCC[C@@H]1SC[C@@H]2NC(=O)N[C@@H]21)C(=O)N[C@@H](C)C(=O)N[C@@H](C)C(=O)N[C@@H](Cc1ccc2ccccc2c1)C(=O)N[C@H](C(=O)N1CCC[C@H]1C(=O)N[C@@H](CC1CCCCC1)C(=O)N[C@@H](CCC(N)=O)C(N)=O)[C@H](C)OP(=O)(O)O (Ac-K(Biotin)AA[2Nal][alloThr(PO3H2)]P[Cha]Q-NH2)

Ki [1]: 0.258 µM
SMILES: CC(=O)N[C@@H](Cc1csc2ccccc12)C(=O)N[C@H](C(=O)N1CCCC[C@@H]1C(=O)N[C@@H](Cc1ccc2ccccc2c1)C(=O)N[C@@H](CCC(N)=O)C(N)=O)[C@@H](C)OP(=O)(O)O
